{"data": "Experimental data of several laboratories", "CDK16 with cyclin Y": "Cyclin-dependent kinase 16, with cyclin Y (CDK16, Homo sapiens, UniProt Q00536)", "CDK16": "Cyclin-dependent kinase 16 (CDK16, Homo sapiens, UniProt Q00536)", "note": "Lines come from different studies, so protocols differ."}
{"SMILES": "CS(=O)(=O)Nc1cccc(-c2csc(NC(=O)CSc3nc4nccnc4c(=O)n3CCc3ccccc3)n2)c1", "target": "CDK16 with cyclin Y", "observed": "enzyme activity", "action": "inhibitor", "tested at": "10 µM", "quantity": "inhibition", "value": "-1%"}
{"SMILES": "CNC(=O)Nc1ccc2c(c1)CC[C@@]21OC(=O)N(CC(=O)N(Cc2ccc(F)cc2)[C@@H](C)C(F)(F)F)C1=O", "target": "CDK16", "observed": "cell-free assay", "method": "competition with immobilised ligand", "tested at": "1 µM", "quantity": "remaining binding", "value": "75%"}
{"SMILES": "CCCCNc1ncc2c(-c3ccc(F)cc3)nn(C[C@H]3CC[C@H](N)CC3)c2n1", "target": "CDK16", "observed": "target engagement in cells", "action": "inhibitor", "method": "chemoproteomics", "tested at": "20 mM", "quantity": "inhibition", "value": "38.5%"}
{"SMILES": "CCCOc1ccc([C@H]2[C@H](C(=O)O)[C@@H](c3ccc4c(c3)OCO4)CN2CC(=O)Nc2c(CC)cccc2CC)cc1", "target": "CDK16", "observed": "cell-free assay", "method": "competition with immobilised ligand", "tested at": "1 µM", "quantity": "remaining binding", "value": "77%"}
{"SMILES": "Cn1c2c(c3ccc(Cl)c(Cl)c31)C(C#N)C1(CCCCC1)NC2=O (racemic)", "target": "CDK16", "observed": "thermal stability", "method": "DSF", "tested at": "10 µM", "quantity": "ΔTm", "value": "0.6 °C"}
{"SMILES": "CC(C)(C)c1nc(-c2cccc(NS(=O)(=O)c3c(F)cccc3F)c2F)c(-c2ccnc(N)n2)s1", "target": "CDK16 with cyclin Y", "observed": "enzyme activity", "action": "inhibitor", "method": "radiometric", "tested at": "1 µM", "quantity": "remaining activity", "value": "53%"}
{"SMILES": "Cn1c2c(Cl)c(Cl)ccc2c2cn[nH]c(=O)c21", "target": "CDK16", "observed": "thermal stability", "method": "DSF", "tested at": "10 µM", "quantity": "ΔTm", "value": "0.8 °C"}
{"SMILES": "CN([C@@H]1CCc2c(CC(=O)O)c3cc(S(C)(=O)=O)ccc3n2C1)S(=O)(=O)c1ccc(F)cc1", "target": "CDK16", "observed": "cell-free assay", "method": "competition with immobilised ligand", "tested at": "1 µM", "quantity": "remaining binding", "value": "84%"}
{"SMILES": "N#CC1c2c([nH]c3c(Cl)c(Cl)ccc23)C(=O)NC12CCCCC2 (racemic)", "target": "CDK16", "observed": "thermal stability", "method": "DSF", "tested at": "10 µM", "quantity": "ΔTm", "value": "0.9 °C"}
{"SMILES": "COc1cccc2c(NCc3ccccc3)nc(-n3c(N)nc4ccccc43)nc12", "target": "CDK16", "observed": "target engagement in cells", "action": "inhibitor", "method": "chemoproteomics", "tested at": "20 mM", "quantity": "inhibition", "value": "-2.7%"}
{"SMILES": "Cn1c2c(c3ccc(Cl)c(Cl)c31)C(C#N)C1(CCN(C(=O)OC(C)(C)C)CC1)NC2=O (racemic)", "target": "CDK16", "observed": "thermal stability", "method": "DSF", "tested at": "10 µM", "quantity": "ΔTm", "value": "0 °C"}
{"SMILES": "Nc1ncnc2occ(-c3ccc(NC(=O)Nc4cc(C(F)(F)F)ccc4F)cc3)c12", "target": "CDK16", "observed": "cell-free assay", "action": "inhibitor", "tested at": "20 µM", "quantity": "remaining signal", "value": "0.15%"}
